# Columns and labels:
# [1] = test system: Meyerozyma guilliermondii; experiment: In vitro evaluation of minimum inhibitory concentration against Candida guilliermondii 26; format: functional
# Procedure, shortened: (§1)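 Stocks are 800 μg/mL in 50% ethanol. Each plate gets 10 μL of inoculum at 10^5 cfu/mL. Incubation at 25 °C, 48 h for yeasts and 120 h for dermatophytes and molds. Organisms are ATCC strains or clinical isolates.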
# Trichophyton benhamiae = experiment: In vitro evaluation of minimum inhibitory concentration against Trichophyton mentagrophytes 23; format: functional, Arthroderma benhamiae; procedure, shortened: as §1
# Rhodotorula mucilaginosa = experiment: In vitro evaluation of minimum inhibitory concentration against Rhodotorula rubra 16; format: functional; procedure, shortened: as §1
# Candida albicans [2] = experiment: Evaluation of In vitro antifungal activity against Candida albicans 406 by broth macro dilution method; format: functional
# Procedure, shortened: (§2)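 Yeast MIC and MFC by broth macrodilution per NCCLS M27-P in RPMI-1640 buffered with 0.165 M MOPS. Fluconazole in sterile water, other drugs in DMSO. C. parapsilosis ATCC 22019 is the reference strain in each run. MIC is the lowest concentration with turbidity ≤ the 80% inhibition standard. For MFC, 0.04 mL from clear tubes is plated on Sabouraud agar; MFC is the lowest concentration giving ≤1 colony.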
# Rattus norvegicus [3] = experiment: In vivo evaluation of antifungal activity against vaginal candidosis in rat at dose 0.1 mg/kg on 15th day; format: functional
# Procedure, shortened: (§3)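 Groups of 10 female Wistar rats given estradiol 25 mg/kg sc on day -5, then vaginally inoculated with C. albicans on day 0. Infection is confirmed by culture of day-3 swabs. Compound is dosed orally once daily on days 3–5; controls get vehicle. Cure is scored by culture of vaginal swabs taken on days 10 and 15.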
# Cryptococcus neoformans [4] = experiment: Evaluation of In vitro antifungal activity against Cryptococcus neoformans 74 by broth macro dilution method; format: functional; procedure, shortened: as §2
# Candida albicans [5] = experiment: In vivo evaluation of minimum inhibitory concentration against Candida albicans 406; format: functional
# Procedure, shortened: (§4)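 Broth macrodilution MIC following NCCLS M27-P, in RPMI-1640 buffered with 0.165 M MOPS. Fluconazole was dissolved in water and other drugs in DMSO. C. parapsilosis ATCC 22019 served as the reference strain in every run. MIC was the lowest concentration giving turbidity at or below the 80% inhibition standard.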
# Aspergillus niger = experiment: In vitro evaluation of minimum inhibitory concentration against Aspergillus niger 18; format: functional; procedure, shortened: as §1
# Candida albicans [6] = experiment: Evaluation of In vitro antifungal activity against Candida albicans C52 by broth macro dilution method; format: functional; procedure, shortened: as §2
# Candida albicans [7] = experiment: Evaluation of In vitro antifungal activity against Candida albicans ATCC 10231 by broth macro dilution method; format: functional; procedure, shortened: as §2
# Candida albicans [8] = experiment: Evaluation of In vitro antifungal activity against Candida albicans 2.01 by broth macro dilution method; format: functional; procedure, shortened: as §2
# Aspergillus fumigatus = experiment: In vitro evaluation of minimum inhibitory concentration against Aspergillus fumigatus 33; format: functional; procedure, shortened: as §1
# Candida albicans [9] = experiment: Evaluation of In vitro antifungal activity against Candida albicans 60 by broth macro dilution method
# Mus musculus [10] = experiment: In vivo evaluation of % survival rate after peroral administration on 7th day at dose 0.5 mg/kg; format: functional; settings: route oral, 0.5 mg/kg
# Pichia kudriavzevii [11] = experiment: In vitro evaluation of minimum inhibitory concentration against Candida krusei 70; format: functional; procedure, shortened: as §1
# Candida parapsilosis [12] = experiment: In vitro evaluation of minimum inhibitory concentration against Candida parapsilosis 61; format: functional; procedure, shortened: as §1
# Candida parapsilosis [13] = experiment: Evaluation of In vitro antifungal activity against Candida parapsilosis ATCC 22019 by broth macro dilution method; format: functional; settings: Lodderomyces parapsilosis; procedure, shortened: as §2
# Candida parapsilosis [14] = experiment: Evaluation of In vitro antifungal activity against Candida parapsilosis 2.07 by broth macro dilution method; format: functional; settings: Lodderomyces parapsilosis; procedure, shortened: as §2
# Candida parapsilosis [15] = experiment: Evaluation of In vitro antifungal activity against Candida parapsilosis ATCC 141095 by broth macro dilution method; format: functional; settings: Lodderomyces parapsilosis; procedure, shortened: as §2
# Mus sp. [16] = experiment: In vivo evaluation of % survival rate after peroral administration on 9th day at dose 0.5 mg/kg; format: functional; settings: route oral, 0.5 mg/kg
# Candida tropicalis [17] = experiment: Evaluation of In vitro antifungal activity against Candida tropicalis 50 by broth macro dilution method; format: functional; procedure, shortened: as §2
# Cryptococcus neoformans [18] = experiment: Evaluation of In vitro antifungal activity against Cryptococcus neoformans 87 by broth macro dilution method; format: functional; procedure, shortened: as §2
# Candida albicans [19] = experiment: In vitro evaluation of minimum inhibitory concentration against Candida albicans 76; format: functional; procedure, shortened: as §1
# Candida tropicalis [20] = experiment: In vitro evaluation of minimum inhibitory concentration against Candida tropicalis 2.11; format: functional; procedure, shortened: as §1
# Rattus norvegicus [21] = experiment: In vivo evaluation of antifungal activity against vaginal candidosis in rat at dose 0.1 mg/kg on 10th day; format: functional; procedure, shortened: as §3
# Candida tropicalis [22] = experiment: Evaluation of In vitro antifungal activity against Candida tropicalis 2.11 by broth macro dilution method; format: functional; procedure, shortened: as §2
# Kluyveromyces marxianus [23] = experiment: Evaluation of In vitro antifungal activity against Candida pseudotropicalis ATCC 28838 by broth macro dilution method; format: functional; procedure, shortened: as §2
# Mus musculus [24] = experiment: In vivo evaluation of % survival rate after peroral administration on 3rd day at dose 0.5 mg/kg(as a water solution in (hydroxypropyl -beta-cyclodextrin)); format: functional; settings: route oral
# Procedure, shortened: (§5)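 Groups of 10 male mice were infected iv with 0.2 mL of C. albicans at (2-8) × 10^7 cfu/mL. Oral doses were given at 1, 4 and 24 h post-infection. Vehicle-only controls were included, with at least 90% control mortality by day 3. Percent survival was recorded on days 3, 5, 7 and 9.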
# Mus musculus [25] = experiment: In vivo evaluation of % survival rate after peroral administration on 9th day at dose 0.5 mg/kg(as a water solution in (hydroxypropyl -beta-cyclodextrin)); format: functional; settings: route oral; procedure, shortened: as §5
# Aspergillus flavus = experiment: In vitro evaluation of minimum inhibitory concentration against Aspergillus flavus 19; format: functional; procedure, shortened: as §1
# Candida parapsilosis [26] = experiment: Evaluation of In vitro antifungal activity against Candida parapsilosis C292 by broth macro dilution method; format: functional; settings: Lodderomyces parapsilosis; procedure, shortened: as §2
# Microsporum canis = experiment: In vitro evaluation of minimum inhibitory concentration against Microsporum canis 47; format: functional; procedure, shortened: as §1
# Candida albicans [27] = experiment: Evaluation of In vitro antifungal activity against Candida albicans C56 by broth macro dilution method; format: functional; procedure, shortened: as §2
# Kluyveromyces marxianus [28] = experiment: Evaluation of In vitro antifungal activity against yeasts by broth macro dilution method; format: functional; procedure, shortened: as §2
# Candida albicans [29] = experiment: Evaluation of In vitro antifungal activity against Candida albicans 76 by broth macro dilution method; format: functional; procedure, shortened: as §2
# Candida parapsilosis [30] = experiment: Evaluation of In vitro antifungal activity against Candida parapsilosis C74 by broth macro dilution method; format: functional; settings: Lodderomyces parapsilosis; procedure, shortened: as §2
# Kluyveromyces marxianus [31] = experiment: In vitro evaluation of minimum inhibitory concentration against Candida pseudotropicalis 13; format: functional; procedure, shortened: as §1
# Mus musculus [32] = experiment: In vivo evaluation of % survival rate after peroral administration on 7th day at dose 0.5 mg/kg(as a water solution in (hydroxypropyl -beta-cyclodextrin)); format: functional; settings: route oral; procedure, shortened: as §5
# Pichia kudriavzevii [33] = experiment: Evaluation of In vitro antifungal activity against Candida krusei C64 by broth macro dilution method; format: functional; procedure, shortened: as §2
# Rattus norvegicus [34] = experiment: In vivo evaluation of antifungal activity against vaginal candidosis in rat at dose 0.25 mg/kg on 15th day; format: functional
# Procedure, shortened: (§6)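 Groups of 10 female Wistar rats given estradiol 25 mg/kg sc on day -5, infected intravaginally with C. albicans by sterile swab on day 0; infection confirmed on day 3 by swab culture (TSB, then Sabouraud agar). Oral dosing once daily on days 3, 4, 5; vehicle controls. Vaginal swabs cultured on days 10 and 15; read-out % cured (culture-negative).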
# Candida albicans [35] = experiment: Evaluation of […] antifungal activity against Candida albicans 60 by broth macro dilution method; format: functional; procedure, shortened: as §2
# Trichophyton rubrum = experiment: IIn vitro evaluation of minimum inhibitory concentration against Trichophyton rubrum 90; format: functional; procedure, shortened: as §1
# Candida albicans [36] = experiment: Evaluation of In vitro antifungal activity against Candida albicans 31 by broth macro dilution method; format: functional; procedure, shortened: as §2
# [37] = test system: Meyerozyma guilliermondii; experiment: Evaluation of In vitro antifungal activity against Candida guilliermondii 26 by broth macro dilution method; format: functional; procedure, shortened: as §2
# Mus musculus [38] = experiment: In vivo evaluation of % survival rate after peroral administration on 5th day at dose 0.5 mg/kg(as a water solution in (hydroxypropyl -beta-cyclodextrin)); format: functional; settings: route oral; procedure, shortened: as §5
# Rattus norvegicus [39] = experiment: In vivo evaluation of antifungal activity against vaginal candidosis in rat at dose 0.25 mg/kg on 10th day; format: functional; procedure, shortened: as §6
# Pichia kudriavzevii [40] = experiment: Evaluation of In vitro antifungal activity against Candida krusei 70 by broth macro dilution method; format: functional; procedure, shortened: as §2
# Mus sp. [41] = experiment: In vivo evaluation of % survival rate after peroral administration on 9th day at dose 1 mg/kg; format: functional; settings: route oral, 1 mg/kg
# Nakaseomyces glabratus [42] = experiment: In vitro evaluation of minimum inhibitory concentration against Torulopsis glabrata 78; format: functional; procedure, shortened: as §1
# Nakaseomyces glabratus [43] = experiment: Evaluation of In vitro antifungal activity against Torulopsis glabrata 78 by broth macro dilution method; format: functional; procedure, shortened: as §2
# Candida albicans [44] = experiment: In vivo evaluation of minimum inhibitory concentration against Candida albicans 60; format: functional; procedure, shortened: as §4
smiles,measurement,setting,value
C[C@H]1N(C(=O)c2ccc(C(F)(F)F)cc2)CCO[C@@]1(Cn1cncn1)c1ccc(F)cc1F (stereo in doubt; (-)-41),MIC,[1],20 mg/L
same,MIC,Trichophyton benhamiae,40 mg/L
same,MIC,Rhodotorula mucilaginosa,5 mg/L
same,MFC,Candida albicans [2],> 64 mg/L
same,MIC,Candida albicans [2],0.25 mg/L
same,Cure rate,Rattus norvegicus [3],20%
same,MFC,Cryptococcus neoformans [4],0.25 mg/L
same,MIC,Cryptococcus neoformans [4],0.125 mg/L
same,MIC,Candida albicans [5],0.15 mg/L
same,MIC,Aspergillus niger,80 mg/L
same,MFC,Candida albicans [6],> 64 mg/L
same,MIC,Candida albicans [6],0.125 mg/L
same,MFC,Candida albicans [7],> 64 mg/L
same,MIC,Candida albicans [7],0.25 mg/L
same,MFC,Candida albicans [8],> 64 mg/L
same,MIC,Candida albicans [8],0.25 mg/L
same,MIC,Aspergillus fumigatus,40 mg/L
same,MFC,Candida albicans [9],> 64 mg/L
same,Survival,Mus musculus [10],70%
same,MIC,Pichia kudriavzevii [11],40 mg/L
same,MIC,Candida parapsilosis [12],10 mg/L
same,MFC,Candida parapsilosis [13],4 mg/L
same,MIC,Candida parapsilosis [13],2 mg/L
same,MFC,Candida parapsilosis [14],> 64 mg/L
same,MIC,Candida parapsilosis [14],1 mg/L
same,MFC,Candida parapsilosis [15],> 64 mg/L
same,MIC,Candida parapsilosis [15],32 mg/L
same,Survival,Mus sp. [16],40%
same,MFC,Candida tropicalis [17],> 64 mg/L
same,MIC,Candida tropicalis [17],16 mg/L
same,MFC,Cryptococcus neoformans [18],> 64 mg/L
same,MIC,Cryptococcus neoformans [18],2 mg/L
same,MIC,Candida albicans [19],1.25 mg/L
same,MIC,Candida tropicalis [20],40 mg/L
same,Cure rate,Rattus norvegicus [21],10%
same,MFC,Candida tropicalis [22],> 64 mg/L
same,MIC,Candida tropicalis [22],4 mg/L
same,MFC,Kluyveromyces marxianus [23],32 mg/L
same,survival at 0.5 mg/kg,Mus musculus [24],100%
same,survival at 0.5 mg/kg,Mus musculus [25],30%
same,MIC,Aspergillus flavus,40 mg/L
same,MFC,Candida parapsilosis [26],> 64 mg/L
same,MIC,Candida parapsilosis [26],2 mg/L
same,MIC,Microsporum canis,20 mg/L
same,MFC,Candida albicans [27],> 64 mg/L
same,MIC,Candida albicans [27],0.125 mg/L
same,MIC,Kluyveromyces marxianus [28],0.125 mg/L
same,MFC,Candida albicans [29],> 64 mg/L
same,MIC,Candida albicans [29],0.125 mg/L
same,MFC,Candida parapsilosis [30],8 mg/L
same,MIC,Candida parapsilosis [30],0.5 mg/L
same,MIC,Kluyveromyces marxianus [31],40 mg/L
same,survival at 0.5 mg/kg,Mus musculus [32],60%
same,MFC,Pichia kudriavzevii [33],> 64 mg/L
same,MIC,Pichia kudriavzevii [33],32 mg/L
same,Cure rate,Rattus norvegicus [34],60%
same,MIC,Candida albicans [35],0.25 mg/L
same,MIC,Trichophyton rubrum,10 mg/L
same,MFC,Candida albicans [36],> 64 mg/L
same,MIC,Candida albicans [36],0.125 mg/L
same,MFC,[37],> 64 mg/L
same,MIC,[37],8 mg/L
same,survival at 0.5 mg/kg,Mus musculus [38],100%
same,Cure rate,Rattus norvegicus [39],40%
same,MFC,Pichia kudriavzevii [40],> 64 mg/L
same,MIC,Pichia kudriavzevii [40],32 mg/L
same,Survival,Mus sp. [41],70%
same,MIC,Nakaseomyces glabratus [42],10 mg/L
same,MFC,Nakaseomyces glabratus [43],> 64 mg/L
same,MIC,Nakaseomyces glabratus [43],16 mg/L
same,MIC,Candida albicans [44],0.31 mg/L

# Reference: ChEMBL document CHEMBL1128448, “Synthesis and antifungal activity of new azole derivatives containing an N-acylmorpholine ring” (1995)
